Common to all, as to type: functional
For one test, the system named is Streptococcus pyogenes. Nature of the test: Antibacterial activity was determined against gram positive organism, Streptococcus pyogenes C203. As to conditions: Streptococcus pyogenes; read-out: MIC. Summed up: (§1)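 MIC (µg/mL) by standard microtitration against a panel of 10 Gram-positive and Gram-negative organisms; values averaged from multiple experiments.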

The subject of the next test is Streptococcus pneumoniae. Nature of the test: Antibacterial activity was determined against gram positive organism, Streptococcus pneumoniae SV-1. As to conditions: Streptococcus pneumoniae; read-out: MIC. Put shortly:
as §1

A further test concerns Enterococcus faecalis. Nature of the test: Antibacterial activity was determined against gram positive organism, Streptococcus faecalis MGH-2. As to conditions: Enterococcus faecalis; read-out: MIC. Summed up: as §1
Test [1] relates to Bacteria. As to the kind of experiment: Antibacterial activity was determined against gram negative organism, Providencia rettgeri. M1771. As to conditions: Bacteria; read-out: MIC. Summed up:
as §1

In test [2] the target is DNA gyrase (Escherichia coli) (UniProt P0AES6+P0AES4). As to the kind of experiment: Minimum inhibitory concentration against Escherichia coli DNA-gyrase in supercoiling assay.
For test [3], the system named is Staphylococcus aureus. Nature of the test: Antibacterial activity was determined against gram positive organism, Staphylococcus aureus UC76. Summed up: as §1
The subject of test [4] is Bacteria. Nature of the test: MIC ratio measured as the mean MICs of gram-positive bacteria. Summed up:
(§2)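 Geometric mean of the microtitration MICs (µg/mL) over the Gram-negative organisms, and separately over the Gram-positive organisms, of the 10-strain panel; individual MICs averaged from multiple experiments.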

A further test concerns Klebsiella pneumoniae. As to the kind of experiment: Antibacterial activity was determined against gram negative organism, Klebsiella pneumoniae MGH-2. As to conditions: Klebsiella pneumoniae; read-out: MIC. Summed up:
as §1

Another test has as its system Enterobacter cloacae. As to the kind of experiment: Antibacterial activity was determined against gram negative organism, Enterobacter cloacae MA2646. As to conditions: Enterobacter cloacae; read-out: MIC.
Another test concerns Escherichia coli. As to the kind of experiment: Antibacterial activity was determined against gram negative organism, Escherichia coli vogel. As to conditions: Escherichia coli; read-out: MIC. Put shortly: as §1
Test [5] has as its system Staphylococcus aureus. Nature of the test: Antibacterial activity was determined against gram positive organism, Staphylococcus aureus H228. As to conditions: Staphylococcus aureus; read-out: MIC. Put shortly:
as §1

A further test concerns Pseudomonas aeruginosa. As to the kind of experiment: Antibacterial activity was determined against gram negative organism, Pseudomonas aeruginosa UI-18. As to conditions: Pseudomonas aeruginosa; read-out: MIC. Put shortly:
as §1

Test [6] concerns Bacteria. As to the kind of experiment: MIC ratio measured as the mean MICs of gram-negative bacteria. Put shortly:
as §2

Setting [7] is: Staphylococcus aureus, read-out: MIC.

Values after ≈ are worked out from the molar mass of the structure shown.

With `CCn1cc(C(=O)O)c(=O)c2c(O)c(F)c(N3CCNCC3)c(F)c21`, the MIC in the test with Streptococcus pyogenes was found to be 25 µg/mL (≈ 70.8 µM); in the test with Streptococcus pneumoniae, 25 µg/mL (≈ 70.8 µM); in the test on Enterococcus faecalis, 25 µg/mL (≈ 70.8 µM); in the test on Bacteria [1], 1.6 µg/mL (≈ 4.53 µM); in test [2] it was 5 µg/mL (≈ 14.2 µM); in the test on Staphylococcus aureus [3] (setting [7]), 1.6 µg/mL (≈ 4.53 µM). In addition, the MIC in the test on Klebsiella pneumoniae is 0.8 µg/mL (≈ 2.26 µM); with Enterobacter cloacae it was 0.4 µg/mL (≈ 1.13 µM); with Escherichia coli, 0.4 µg/mL (≈ 1.13 µM); with Staphylococcus aureus [5], 12.5 µg/mL (≈ 35.4 µM); in the test with Pseudomonas aeruginosa it was 1.6 µg/mL (≈ 4.53 µM). For the same molecule, in the test on Bacteria [4], the “Geometric mean MIC over Gram-positive bacteria (µg/mL)” value was determined as 12.56. Moreover, the Geometric mean MIC over Gram-negative bacteria (µg/mL) in the test on Bacteria [6] is 0.8.

On to `CCn1cc(C(=O)O)c(=O)c2c(N)c(F)c(N3CCNCC3)c(Cl)c21`, for which the MIC with Streptococcus pyogenes was 3.1 µg/mL (≈ 8.41 µM); in the test on Streptococcus pneumoniae, 3.1 µg/mL (≈ 8.41 µM); in the test with Enterococcus faecalis, 6.3 µg/mL (≈ 17.1 µM); with Bacteria [1], 1.6 µg/mL (≈ 4.34 µM); in [2] it was 5 µg/mL (≈ 13.6 µM); in the test with Staphylococcus aureus [3] (setting [7]), 0.4 µg/mL (≈ 1.08 µM). In addition, the MIC with Klebsiella pneumoniae was found to be 0.4 µg/mL (≈ 1.08 µM); with Enterobacter cloacae, 0.4 µg/mL (≈ 1.08 µM); with Escherichia coli, 0.2 µg/mL (≈ 0.542 µM); in the test with Staphylococcus aureus [5], 3.1 µg/mL (≈ 8.41 µM); in the test with Pseudomonas aeruginosa, 6.3 µg/mL (≈ 17.1 µM). The “Geometric mean MIC over Gram-positive bacteria (µg/mL)” value in the test with Bacteria [4] was 2.37. Further, in the test with Bacteria [6], the Geometric mean MIC over Gram-negative bacteria (µg/mL) was found to be 0.79.

Consider `CCn1cc(C(=O)O)c(=O)c2c(N)c(F)c(N3CC(C)NC(C)C3)c(Cl)c21` (stereo not drawn), for which the MIC with Streptococcus pyogenes is 25 µg/mL (≈ 63 µM); with Streptococcus pneumoniae it was 25 µg/mL (≈ 63 µM); in the test with Enterococcus faecalis, 12.5 µg/mL (≈ 31.5 µM); in the test with Bacteria [1] it was 6.3 µg/mL (≈ 15.9 µM); in test [2], 7.5 µg/mL (≈ 18.9 µM); with Staphylococcus aureus [3] (setting [7]), 1.6 µg/mL (≈ 4.03 µM). For the same molecule, the MIC in the test on Klebsiella pneumoniae was determined as 6.3 µg/mL (≈ 15.9 µM); with Enterobacter cloacae, 1.6 µg/mL (≈ 4.03 µM); in the test with Escherichia coli, 1.6 µg/mL (≈ 4.03 µM); in the test on Staphylococcus aureus [5], 3.1 µg/mL (≈ 7.81 µM); in the test with Pseudomonas aeruginosa, 12.5 µg/mL (≈ 31.5 µM). Also, the “Geometric mean MIC over Gram-positive bacteria (µg/mL)” value in the test on Bacteria [4] came to 8.27. In the test on Bacteria [6], the Geometric mean MIC over Gram-negative bacteria (µg/mL) is 4.18.

For `CCn1cc(C(=O)O)c(=O)c2cc(F)c(N3CCNCC3)c(F)c21`, the MIC with Streptococcus pyogenes is 3.1 µg/mL (≈ 9.19 µM); with Streptococcus pneumoniae, 3.1 µg/mL (≈ 9.19 µM); in the test on Enterococcus faecalis, 1.6 µg/mL (≈ 4.74 µM); with Bacteria [1], 0.2 µg/mL (≈ 0.593 µM); in test [2], 2.5 µg/mL (≈ 7.41 µM); in the test on Staphylococcus aureus [3], 0.4 µg/mL (≈ 1.19 µM). The MIC in the test on Klebsiella pneumoniae was 0.1 µg/mL (≈ 0.296 µM); with Enterobacter cloacae it was 0.1 µg/mL (≈ 0.296 µM); in the test with Escherichia coli, 0.1 µg/mL (≈ 0.296 µM); in the test with Staphylococcus aureus [5] it was 1.6 µg/mL (≈ 4.74 µM); with Pseudomonas aeruginosa it was 0.8 µg/mL (≈ 2.37 µM). The “Geometric mean MIC over Gram-positive bacteria (µg/mL)” value with Bacteria [4] was 1.58. Besides, in the test with Bacteria [6], the Geometric mean MIC over Gram-negative bacteria (µg/mL) is 0.17.

As to `CCNCC1CCN(c2c(F)c(N)c3c(=O)c(C(=O)O)cn(CC)c3c2Cl)C1` (stereo not drawn), the MIC is 6.3 µg/mL (≈ 15.3 µM) in the test with Streptococcus pyogenes; 1.6 µg/mL (≈ 3.89 µM) in the test on Streptococcus pneumoniae; 1.6 µg/mL (≈ 3.89 µM) in the test with Enterococcus faecalis; 12.5 µg/mL (≈ 30.4 µM) with Bacteria [1]; 2.5 µg/mL (≈ 6.08 µM) in test [2]; 0.4 µg/mL (≈ 0.974 µM) in the test on Staphylococcus aureus [3] (setting [7]). Moreover, the MIC with Klebsiella pneumoniae was 6.3 µg/mL (≈ 15.3 µM); in the test on Enterobacter cloacae, 3.1 µg/mL (≈ 7.54 µM); with Escherichia coli, 1.6 µg/mL (≈ 3.89 µM); in the test on Staphylococcus aureus [5] it was 1.6 µg/mL (≈ 3.89 µM); in the test on Pseudomonas aeruginosa, 25 µg/mL (≈ 60.8 µM). For the same molecule, in the test with Bacteria [4], the “Geometric mean MIC over Gram-positive bacteria (µg/mL)” value is 1.59. The Geometric mean MIC over Gram-negative bacteria (µg/mL) with Bacteria [6] is 6.28.

Consider `CCn1cc(C(=O)O)c(=O)c2c(N)c(F)c(N3CCNCC3)c(F)c21`, for which the MIC in the test with Streptococcus pyogenes was 3.1 µg/mL (≈ 8.8 µM); with Streptococcus pneumoniae, 1.6 µg/mL (≈ 4.54 µM); in the test on Enterococcus faecalis, 1.6 µg/mL (≈ 4.54 µM); with Bacteria [1], 0.4 µg/mL (≈ 1.14 µM); in test [2], 2.5 µg/mL (≈ 7.1 µM); in the test on Staphylococcus aureus [3] (setting [7]) it was 0.2 µg/mL (≈ 0.568 µM). Further, the MIC with Klebsiella pneumoniae came to 0.2 µg/mL (≈ 0.568 µM); in the test on Enterobacter cloacae, 0.2 µg/mL (≈ 0.568 µM); with Escherichia coli, 0.1 µg/mL (≈ 0.284 µM); with Staphylococcus aureus [5], 1.6 µg/mL (≈ 4.54 µM); in the test on Pseudomonas aeruginosa, 0.8 µg/mL (≈ 2.27 µM). Also, in the test on Bacteria [4], the “Geometric mean MIC over Gram-positive bacteria (µg/mL)” value is reported as 1.15. The Geometric mean MIC over Gram-negative bacteria (µg/mL) in the test on Bacteria [6] turned out to be 0.26.

For the origin of these results see ChEMBL document CHEMBL1125826, “Synthesis and biological activity of 5-amino- and 5-hydroxyquinolones, and the overwhelming influence of the remote N1-substituent in determining the structure-activity relationship” (1991).
